How the values were obtained:
Rattus norvegicus [1] = experiment: Alanine aminotransferase activity in Sprague-Dawley rat serum at 100 mg/kg, po; assay type: functional
How it was run: (§1)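 Male Sprague–Dawley rats (180-200 g), 5 per group, dosed orally once daily for 5 successive days. Twenty-four hours after the last dose, each rat received a single oral dose of 50% CCl4 in corn oil (2.5 ml/kg). Comparison groups were corn oil alone and CCl4 alone. Two days later, blood was taken from the orbital plexus, and serum was separated by centrifugation at 3000 rpm for 15 min for the assays.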

Rattus norvegicus [2] = experiment: Aspartate aminotransferase activity in Sprague-Dawley rat serum at 100 mg/kg, po; assay type: functional; how it was run: as §1
Rattus norvegicus [3] = experiment: Gamma-glutamyl transferase activity in Sprague-Dawley rat serum at 100 mg/kg, po; assay type: functional; how it was run: as §1
Rattus norvegicus [4] = experiment: Glucose level in Sprague-Dawley rat serum at 100 mg/kg, po; assay type: functional; how it was run: as §1
Rattus norvegicus [5] = experiment: Total bilirubin level in Sprague-Dawley rat serum at 100 mg/kg, po; assay type: functional; how it was run: as §1
Rattus norvegicus [6] = experiment: Triglyceride level in Sprague-Dawley rat serum at 100 mg/kg, po; assay type: functional; how it was run: as §1
Rattus norvegicus [7] = experiment: Cholesterol level in Sprague-Dawley rat serum at 100 mg/kg, po; assay type: functional; how it was run: as §1
Rattus norvegicus [8] = experiment: Total protein level in Sprague-Dawley rat serum at 100 mg/kg, po; assay type: functional; how it was run: as §1
Rattus norvegicus [9] = experiment: Albumin level in Sprague-Dawley rat serum at 100 mg/kg, po; assay type: functional; how it was run: as §1
Rattus norvegicus [10] = experiment: Total bilirubin level in Sprague-Dawley rat serum at 25 mg/kg, po; assay type: functional, organism-based; parameters: dose 25 mg/kg; how it was run: as §1
Rattus norvegicus [11] = experiment: Triglyceride level in Sprague-Dawley rat serum at 25 mg/kg, po; assay type: functional, organism-based; parameters: dose 25 mg/kg; how it was run: as §1
Rattus norvegicus [12] = experiment: Cholesterol level in Sprague-Dawley rat serum at 25 mg/kg, po; assay type: functional, organism-based; parameters: dose 25 mg/kg; how it was run: as §1
Rattus norvegicus [13] = experiment: Total protein level in Sprague-Dawley rat serum at 25 mg/kg, po; assay type: functional, organism-based; parameters: dose 25 mg/kg; how it was run: as §1
Rattus norvegicus [14] = experiment: Albumin level in Sprague-Dawley rat serum at 25 mg/kg, po; assay type: functional, organism-based; parameters: dose 25 mg/kg; how it was run: as §1
Rattus norvegicus [15] = experiment: Alanine aminotransferase activity in Sprague-Dawley rat serum at 25 mg/kg, po; assay type: functional, organism-based; parameters: dose 25 mg/kg; how it was run: as §1
Rattus norvegicus [16] = experiment: Aspartate aminotransferase activity in Sprague-Dawley rat serum at 25 mg/kg, po; assay type: functional, organism-based; parameters: dose 25 mg/kg; how it was run: as §1
Rattus norvegicus [17] = experiment: Gamma-glutamyl transferase activity in Sprague-Dawley rat serum at 25 mg/kg, po; assay type: functional, organism-based; parameters: dose 25 mg/kg; how it was run: as §1
Rattus norvegicus [18] = experiment: Glucose level in Sprague-Dawley rat serum at 25 mg/kg, po; assay type: functional, organism-based; parameters: dose 25 mg/kg; how it was run: as §1

COc1cc(-c2cc(=O)c3c(O)cc(OC4O[C@H](CO)[C@@H](O)[C@@H]4OC4OC[C@@H](O)[C@H](O)[C@H]4O)cc3o2)ccc1O (some centres not stated) was tested, and the Activity (Rattus norvegicus [1]) was 68.43 U/L, the Activity (Rattus norvegicus [2]) was 61.64 U/L and the Activity (Rattus norvegicus [3]) was 12.03 U/L. For the same molecule, the Activity (Rattus norvegicus [4]) was 163.36 mg/dL, the Activity (Rattus norvegicus [5]) was 0.33 mg/dL and the Activity (Rattus norvegicus [6]) was 177.22 mg/dL. The Activity (Rattus norvegicus [7]) was 88.34 mg/dL, the Activity (Rattus norvegicus [8]) was 5.67 g/dL and the Activity (Rattus norvegicus [9]) was 3.07 g/dL.
Work on COc1cc(-c2cc(=O)c3c(O)cc(O)cc3o2)ccc1O [CHRYSOERIOL] yielded an Activity (Rattus norvegicus [1]) of 69.42 U/L, an Activity (Rattus norvegicus [2]) of 62.65 U/L and an Activity (Rattus norvegicus [3]) of 12.05 U/L. It also gave an Activity (Rattus norvegicus [4]) of 165.36 mg/dL, an Activity (Rattus norvegicus [5]) of 0.33 mg/dL and an Activity (Rattus norvegicus [6]) of 176.21 mg/dL. For the same molecule, the Activity (Rattus norvegicus [7]) was 88.37 mg/dL, the Activity (Rattus norvegicus [8]) was 5.61 g/dL and the Activity (Rattus norvegicus [9]) was 3.05 g/dL.
SILYMARIN showed an Activity (Rattus norvegicus [10]) of 0.38 mg/dL, an Activity (Rattus norvegicus [11]) of 171 mg/dL and an Activity (Rattus norvegicus [12]) of 80.9 mg/dL. It also gave an Activity (Rattus norvegicus [13]) of 6.1 g/dL, an Activity (Rattus norvegicus [14]) of 3.1 g/dL and an Activity (Rattus norvegicus [15]) of 65.2 U/L. It also gave an Activity (Rattus norvegicus [16]) of 56.6 U/L, an Activity (Rattus norvegicus [17]) of 10.5 U/L and an Activity (Rattus norvegicus [18]) of 141 mg/dL.

— ChEMBL document CHEMBL1146882, “Hepatoprotective activity of Schouwia thebica webb” (2006)
